# Shown is part of a subset that was picked to be rich in hits.
# INS promoter act – TRM-6 insulin promoter activation; activation, % at 2 µM; hit rate 0.81% among 130,000; TRM-6 cells, insulin promoter eGFP reporter, imaging; plate-scaled: unstimulated 0, stimulated control 100;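 active = activation at 2 µM above a set limit, confirmed on inspection of the cell images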;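 note: share of cells whose green reporter signal exceeds an intensity cutoff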
#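 Material: Human fetal islet-derived TRM-6 cells with tamoxifen-inducible insulin promoter–eGFP reporter | Medium: Low-glucose (5.5 mM) medium with tamoxifen | Probe or stimulus: Tamoxifen inducer, 0.75 µM, in seeding medium | Schedule: Tamoxifen pre-incubation 15 h overnight, then compound exposure 48 h at 37 °C | Detection: High-content imaging of fixed cells with Hoechst nuclear stain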
# Starred values were filed as active, the others as inactive; + = active, no number; [ ] = another dose, or the depositor's remark.
SMILES,INS promoter act
COc1ccccc1/C=C/C(=O)NC(=S)N(C)C1CCCCC1,-5
N/C(=N\OS(=O)(=O)c1ccc(Br)cc1)c1ccncc1,3
Cc1ccc(C)c(-n2nnnc2SCC(=O)NCCC2=CCCCC2)c1,708*
CCc1nnc(NC(=O)C2(C)COC(c3ccc(OC)cc3)OC2)s1 (centres undefined),0
O=C1c2ccccc2C(=O)c2c1oc(C(F)(F)F)c2C(=O)c1ccccc1,0
CCOC(=O)C1CCCN(S(=O)(=O)c2ccc(C)cc2)C1 (centres undefined),0
COc1ccc(/C=C/C(=O)NCCOc2ccc(C)cc2)cc1,-7
Cc1onc(-c2ccccc2)c1C(=O)N1CCN(C(=O)c2ccco2)CC1,-76
CC(=O)c1sc(NC(=O)COc2ccc(Cl)cc2Cl)nc1C,290*
Cc1ccc(Nc2nc(N)c([N+](=O)[O-])c(N3CCC(C)CC3)n2)cc1C,529*
CC(=O)N(C(C)=O)S(=O)(=O)c1ccc(N=NN2CCOCC2)cc1,113
Cc1cccc2c1N1C(=O)c3c(C(=O)O)cccc3C1CC2C (centres undefined),133
Cc1ccc(OC(=O)c2sc(Cl)nc2C)cc1C,7
COc1cccc2c1C(=O)c1c(O)c3c(c(O)c1C2=O)C[C@@](O)(C(=O)CO)C[C@@H]3O[C@H]1C[C@H](N)[C@H](O)[C@H](C)O1,354*
Cc1ccccc1NC(=O)C(C)O/N=C/c1cccc([N+](=O)[O-])c1 (centres undefined),3
COc1ccc(C2=C(SC)CC2=NC(C)(C)C)cc1,6
CCC(C)(C)NC(=O)C1CCN(S(=O)(=O)c2cccs2)CC1,+[fluoresces]
O=C(CCCCCCCC(=O)NCC1CCCO1)NCC1CCCO1 (centres undefined),-3
O=C(O)C(Cc1c[nH]c2ccccc12)N1C(=O)C2C3c4ccccc4C(c4ccccc43)C2C1=O (centres undefined),-6
CCCN(CCC)c1nc(N)nc(-c2cc(Cl)ccc2OC)n1,83*
CC1(C)CC(=O)C2=C(C1)Nc1cc3c(cc1C2c1ccc(F)cc1)OCO3 (centres undefined),100*
CN(/C=C1/C(=O)CNC1=O)CCO,6
CCOc1ccc(C(=O)N/N=C/c2cc(Cl)ccc2[N+](=O)[O-])cc1,6
COc1cc(C2C(C#N)=C(N)OC3=C2C(=O)CC(C)(C)C3)ccc1OC(=O)N1CCOCC1 (centres undefined),600*
COc1ccc(-c2nn(C)c(=O)c3ccccc23)cc1CNC(=O)NC1CCCCC1,0
SMILES,INS promoter act
CCn1ncc(C2=NOC(C(=O)Nc3cccc(O)c3)C2)c1C (centres undefined),0
O=C(NCc1ccco1)c1ccc(-c2ccccc2Cl)o1,-7
Cn1c(CO)cnc1SCc1ccc(Cl)cc1,7
COc1cc(/C=C/C(=O)O)ccc1OCc1cnc(Cl)s1,0
COc1ccc(NC(=O)CSc2nc(C)cc(C(F)(F)F)n2)cc1,69
COc1ccc(NC(=O)C2=C(C)Nc3ncnn3C2c2ccccc2C(F)(F)F)c(OC)c1 (centres undefined),403*
CCN(CC)S(=O)(=O)c1ccc(N2CCOCC2)c(NS(=O)(=O)c2cc(C(C)(C)C)ccc2C)c1,3
COc1ccc(NC(=O)CN2c3cccc4cccc(c34)S2(=O)=O)cc1,8
COc1ccc(NS(=O)(=O)c2ccc(O)c(NC(=O)c3cc4c(C)nn(-c5ccc(F)cc5)c4s3)c2)cc1,-85
COc1ccc(NC(=O)CC2C(=O)N(c3ccc(OC)cc3)C(=O)N2CCc2cccs2)cc1 (centres undefined),6
CCOc1ccccc1Nc1nc2ccccc2n1C(C)C,0
O=C(NCCc1ccccc1Cl)C1CCN(S(=O)(=O)c2cccs2)CC1,7
O=C(CCNC(=O)c1ccccc1Cl)NC1=NCCS1,-8
COc1cccc(CNc2ccc([N+](=O)[O-])c(NCC(=O)O)n2)c1,0
CC(SCC(=O)NC12CC3CC(CC(C3)C1)C2)C(=O)O (centres undefined),-7
Cc1ccccc1C(=O)NC(=S)Nc1ccccc1N1CCCC1,-3
Cc1ccc(S(=O)(=O)NCC(c2cccnc2)N(C)C)cc1 (centres undefined),9
O=C(OCc1nnc(-c2ccccc2)o1)c1cccnc1Cl,-7
C/C(=N\Nc1nc2ccccc2[nH]1)c1ccc(N2CCOCC2)cc1,-75
Cc1ccc(C(=O)NCCSC(C)(C)C)cc1[N+](=O)[O-],-8
O=C(CSCc1ccc(Cl)cc1)Nc1ccc2c(c1)OCCO2,-7
COc1ccccc1Nc1nc(N)nc(CN2CC(C)CC(C)C2)n1 (centres undefined),-8
CCCCOc1ccc(C2C3CN(C(=O)OCC)CC=C3C(C#N)=C(N)C2(C#N)C#N)cc1OC (centres undefined),5
Cn1c(=O)c(NC2CCCCC2)c2c3c(cccc31)C(=O)c1ccccc1-2,567*
Cc1ccc(C(=O)CSc2nnc(-c3ccccc3)o2)cc1,113
CCC(Oc1ccccc1)C(=O)Nc1ccsc1C(=O)OC (centres undefined),-7
O=C(c1ccccn1)N(CC1CCCO1)C1(C(=O)NC2CCCCC2)CCCCC1 (centres undefined),7
CCOC(=O)Nc1sc(C)c(C)c1C(=O)OCC,0
CCCCn1c(CN(C)Cc2ccccc2)nc2c1c(=O)n(C)c(=O)n2C,-71

# From PubChem BioAssay
